This is an account of results in ChEMBL document CHEMBL3091413, “Fine molecular tuning at position 4 of 2H-chromen-2-one derivatives in the search of potent and selective monoamine oxidase B inhibitors” (Eur J Med Chem, 2013).

The species entered for one assay is Rattus norvegicus. The experiment in a line: Selectivity ratio for Sprague-Dawley rat MAO-B to Sprague-Dawley rat MAO-A. In short, it runs like this: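 Selectivity index is pIC50 MAO-B minus pIC50 MAO-A (ΔpIC50), from the rat brain mitochondrial kynuramine assay.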
Assay [1] deals with T1, Amine oxidase [flavin-containing] A (Rattus norvegicus, UniProt P21396).
T1 sequence (P21396 whole entry): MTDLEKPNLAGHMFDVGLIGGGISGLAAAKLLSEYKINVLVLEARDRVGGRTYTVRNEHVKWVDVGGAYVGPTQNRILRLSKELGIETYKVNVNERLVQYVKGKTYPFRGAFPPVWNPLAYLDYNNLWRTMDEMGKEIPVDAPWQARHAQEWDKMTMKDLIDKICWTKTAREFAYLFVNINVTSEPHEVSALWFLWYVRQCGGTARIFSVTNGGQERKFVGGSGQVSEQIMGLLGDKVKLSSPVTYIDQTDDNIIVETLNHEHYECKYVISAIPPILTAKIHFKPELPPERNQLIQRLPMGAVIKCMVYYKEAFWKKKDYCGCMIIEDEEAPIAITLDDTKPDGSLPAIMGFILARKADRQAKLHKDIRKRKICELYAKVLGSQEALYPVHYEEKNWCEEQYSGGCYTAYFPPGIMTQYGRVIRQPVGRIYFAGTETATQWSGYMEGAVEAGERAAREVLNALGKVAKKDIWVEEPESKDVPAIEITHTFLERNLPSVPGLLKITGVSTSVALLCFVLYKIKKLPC
The experiment in a line: Inhibition of Sprague-Dawley rat MAO-A using Kynuramine as substrate assessed as formation of 4-hydroxyquinoline preincubated for 5 mins prior to substrate addition measured for 5 mins by spectrophotometry. In short, it runs like this:
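Enzyme source: crude brain mitochondrial fraction from male Sprague-Dawley rats (200-250 g), decapitated. Brains were washed in ice-cold isotonic Na2HPO4/KH2PO4 buffer (pH 7.40) with sucrose, fractionated by differential centrifugation, and stored at -40 °C in isotonic phosphate buffer (pH 7.4) with KCl. Kynuramine oxidation to 4-hydroxyquinoline was monitored spectrophotometrically. Values are the mean of two or three independent experiments.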

In assay [2] the target is T2, Amine oxidase [flavin-containing] B (Rattus norvegicus, UniProt P19643).
T2 sequence (P19643 whole entry): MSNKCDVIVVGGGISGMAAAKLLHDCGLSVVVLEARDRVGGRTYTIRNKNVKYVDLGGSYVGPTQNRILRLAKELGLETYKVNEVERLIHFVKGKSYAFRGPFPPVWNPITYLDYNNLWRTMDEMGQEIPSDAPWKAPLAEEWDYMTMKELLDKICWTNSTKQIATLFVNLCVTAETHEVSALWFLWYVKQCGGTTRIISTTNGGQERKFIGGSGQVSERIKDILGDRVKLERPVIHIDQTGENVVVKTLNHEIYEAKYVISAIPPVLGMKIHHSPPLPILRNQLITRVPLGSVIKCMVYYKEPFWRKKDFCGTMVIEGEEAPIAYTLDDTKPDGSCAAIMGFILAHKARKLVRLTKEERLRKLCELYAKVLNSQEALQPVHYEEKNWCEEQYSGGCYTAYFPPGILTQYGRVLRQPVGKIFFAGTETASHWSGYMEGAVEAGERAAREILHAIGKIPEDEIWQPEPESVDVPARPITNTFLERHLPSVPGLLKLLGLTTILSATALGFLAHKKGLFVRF
Briefly: Inhibition of Sprague-Dawley rat MAO-B using Kynuramine as substrate assessed as formation of 4-hydroxyquinoline preincubated for 5 mins prior to substrate addition measured for 5 mins by spectrophotometry.

With `NC(=O)COc1cc(=O)oc2cc(OCc3cccc(Cl)c3)ccc12`, the Selectivity ratio in the assay filed under Rattus norvegicus was found to be 7240. Besides, the IC50 in assay [1] was 24000 nM; in assay [2] (read-out: IC50) it was 3.1 nM; in assay [2] (read-out: pIC50 (converted)), 3.31 nM.

In the case of `COc1cc(=O)oc2cc(OCc3cccc(Cl)c3)ccc12`, the results for the IC50 in assay [1] and in assay [2] (read-out: pIC50 (converted)) were 11700 nM and 7.76 nM, respectively.

For the compound `CCNc1cc(=O)oc2cc(OCc3cccc(Cl)c3)ccc12`, the IC50 in assay [1] was 9330 nM; in assay [2] (read-out: pIC50 (converted)), 28.2 nM.

With `O=c1cc(Cl)c2ccc(OCc3cccc(Cl)c3)cc2o1`, the IC50 in assay [1] was 8910 nM; in assay [2] (read-out: pIC50 (converted)) it was 20.9 nM.
